# Tests used:
# Klebsiella pneumoniae [1] = experiment: Antimicrobial activity against Klebsiella pneumoniae C2/pMG252 GyrA Ser83Phe mutant expressing porins by microdilution method; format: functional; settings: for MIC: Klebsiella pneumoniae, C2
# Escherichia coli [2] = experiment: Antimicrobial activity against Escherichia coli J53 expressing porins by microdilution method; format: functional
# Method in brief: (§1)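 Microdilution MICs (μg/ml) of ciprofloxacin, levofloxacin or moxifloxacin against Enterobacteriaceae strains differing in qnrA1 carriage: qnrA1 cloned in pACYC184 in E. coli DH10B, natural qnrA1 plasmids transferred to E. coli J53, clinical K. pneumoniae, and qnrA1-negative isogenic controls.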
# Escherichia coli [3] = experiment: Antimicrobial activity against Escherichia coli DH10B expressing porins by microdilution method; format: functional; settings: for MIC: Escherichia coli, DH10B; method in brief: as §1
# Escherichia coli [4] = experiment: Antimicrobial activity against qnrA1 expressing Escherichia coli DH10B expressing porins by microdilution method; format: functional; settings: for MIC: Escherichia coli, DH10B; method in brief: as §1
# Klebsiella pneumoniae [5] = experiment: Antimicrobial activity against qnrA1 expressing Klebsiella pneumoniae UAB1 expressing porins by microdilution method; format: functional; settings: for MIC: Klebsiella pneumoniae, UAB1
# Klebsiella pneumoniae [6] = experiment: Antimicrobial activity against qnrA1 expressing Klebsiella pneumoniae 1132 expressing porins by microdilution method; format: functional; settings: for MIC: Klebsiella pneumoniae; method in brief: as §1
# Klebsiella pneumoniae [7] = experiment: Antimicrobial activity against qnrA1 expressing Klebsiella pneumoniae 1960 GyrA Ser83Phe/ParC mutant expressing porins by microdilution method; format: functional
# Method in brief: (§2)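 Mutants were selected on Mueller-Hinton agar containing ciprofloxacin or moxifloxacin, with colonies allowed to grow for up to 96 h. Colonies recovered one concentration step below the MPC were tested for ciprofloxacin MIC (μg/ml) by microdilution.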
# Klebsiella pneumoniae [8] = experiment: Antimicrobial activity against qnrA1 expressing Klebsiella pneumoniae N5 expressing porins by microdilution method; format: functional; settings: for MIC: Klebsiella pneumoniae, N5; method in brief: as §1
# Klebsiella pneumoniae [9] = experiment: Antimicrobial activity against qnrA1 expressing Klebsiella pneumoniae 1132 GyrA/ParC mutant expressing porins by microdilution method; format: functional
# Klebsiella pneumoniae [10] = experiment: Antimicrobial activity against qnrA1 expressing Klebsiella pneumoniae1960 GyrA Ser83Phe mutant expressing porins by microdilution method; format: functional; settings: for MIC: Klebsiella pneumoniae
# Klebsiella pneumoniae [11] = experiment: Antimicrobial activity against Klebsiella pneumoniae C2 GyrA Ser83Phe mutant lacking porins by microdilution method; settings: for MIC: Klebsiella pneumoniae, C2
# Klebsiella pneumoniae [12] = experiment: Antimicrobial activity against Klebsiella pneumoniae C2/pMG252 GyrA Ser83Phe/ParC mutant expressing porins by microdilution method; format: functional; method in brief: as §2
# Escherichia coli [13] = experiment: Antimicrobial activity against qnrA1 expressing Escherichia coli J53/pMG252 expressing porins by microdilution method; format: functional; settings: for MIC: Escherichia coli, J53; method in brief: as §1
# Klebsiella pneumoniae [14] = experiment: Antimicrobial activity against qnrA1 expressing Klebsiella pneumoniae UAB1 GyrA/ParC mutant expressing porins by microdilution method; format: functional
# Klebsiella pneumoniae [15] = experiment: Antimicrobial activity against qnrA1 expressing Klebsiella pneumoniae N5 GyrA/ParC mutant expressing porins by microdilution method; format: functional
# Escherichia coli [16] = experiment: Antimicrobial activity against Escherichia coli DH10B/pACYC184 expressing porins by microdilution method; format: functional; settings: for MIC: Escherichia coli, DH10B; method in brief: as §1
# Escherichia coli [17] = experiment: Antimicrobial activity against qnrA1 expressing Escherichia coli J53/pN5 expressing porins by microdilution method; format: functional; settings: for MIC: Escherichia coli, J53; method in brief: as §1
# Escherichia coli [18] = experiment: Antimicrobial activity against qnrA1 expressing Escherichia coli J53/p1960 expressing porins by microdilution method; format: functional; settings: for MIC: Escherichia coli, J53; method in brief: as §1
# Escherichia coli [19] = experiment: Antimicrobial activity against Escherichia coli J53/p1132 negative expressing porins by microdilution method; format: functional; method in brief: as §1
# Klebsiella pneumoniae [20] = experiment: Antimicrobial activity against Klebsiella pneumoniae C2 GyrA Ser83Phe/ParC mutant expressing porins by microdilution method; format: functional; method in brief: as §2
# Escherichia coli [21] = experiment: Antimicrobial activity against qnrA1 expressing Escherichia coli J53/pN5 GyrA/ParC mutant expressing porins by microdilution method; format: functional
# Method in brief: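 Broth microdilution MIC, in μg/ml, with ciprofloxacin, levofloxacin or moxifloxacin against the E. coli J53 transconjugant carrying qnrA1.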
# Escherichia coli [22] = experiment: Antimicrobial activity against qnrA1 expressing Escherichia coli J53/p1960 GyrA/ParC mutant expressing porins by microdilution method; format: functional
# Escherichia coli [23] = experiment: Antimicrobial activity against qnrA1 expressing Escherichia coli J53/pMG252 GyrA/ParC mutant expressing porins by microdilution method; format: functional
# Escherichia coli [24] = experiment: Antimicrobial activity against Escherichia coli J53/p1132 negative GyrA/ParC mutant expressing porins by microdilution method; format: functional
# Escherichia coli [25] = experiment: Antimicrobial activity against Escherichia coli J53 GyrA/ParC mutant expressing porins by microdilution method; format: functional
# Escherichia coli [26] = experiment: Antimicrobial activity against qnrA1 expressing Escherichia coli DH10B GyrA/ParC mutant expressing porins by microdilution method; format: functional
structure (smiles),measurement,setting,value
O=C(O)c1cn(C2CC2)c2cc(N3CCNCC3)c(F)cc2c1=O [CIPROFLOXACIN],MPC,Klebsiella pneumoniae [1],128 µg/mL
same,MIC,Klebsiella pneumoniae [1],2 µg/mL
same,MPC,Escherichia coli [2],0.06 µg/mL
same,MPC,Escherichia coli [3],0.015 µg/mL
same,MPC,Escherichia coli [4],2 µg/mL
same,MPC,Klebsiella pneumoniae [5],16 µg/mL
same,MIC,Klebsiella pneumoniae [5],2 µg/mL
same,MPC,Klebsiella pneumoniae [6],32 µg/mL
same,MIC,Klebsiella pneumoniae [6],4 µg/mL
same,MIC,Klebsiella pneumoniae [7],32 µg/mL
same,MPC,Klebsiella pneumoniae [8],4 µg/mL
same,MIC,Klebsiella pneumoniae [8],0.25 µg/mL
same,MIC,Klebsiella pneumoniae [9],16 µg/mL
same,MPC,Klebsiella pneumoniae [10],64 µg/mL
same,MIC,Klebsiella pneumoniae [10],1 µg/mL
same,MPC,Klebsiella pneumoniae [11],8 µg/mL
same,MIC,Klebsiella pneumoniae [11],0.25 µg/mL
same,MIC,Klebsiella pneumoniae [12],64 µg/mL
same,MPC,Escherichia coli [13],4 µg/mL
same,MIC,Klebsiella pneumoniae [14],16 µg/mL
same,MIC,Klebsiella pneumoniae [15],8 µg/mL
same,MPC,Escherichia coli [16],0.015 µg/mL
same,MPC,Escherichia coli [17],4 µg/mL
same,MPC,Escherichia coli [18],4 µg/mL
same,MPC,Escherichia coli [19],0.06 µg/mL
same,MIC,Klebsiella pneumoniae [20],4 µg/mL
C[C@H]1COc2c(N3CCN(C)CC3)c(F)cc3c(=O)c(C(=O)O)cn1c23.C[C@H]1COc2c(N3CCN(C)CC3)c(F)cc3c(=O)c(C(=O)O)cn1c23.O [LEVOFLOXACIN],MPC,Klebsiella pneumoniae [1],128 µg/mL
same,MIC,Klebsiella pneumoniae [1],2 µg/mL
same,MPC,Escherichia coli [2],0.06 µg/mL
same,MPC,Escherichia coli [3],0.015 µg/mL
same,MIC,Escherichia coli [3],0.004 µg/mL
same,MPC,Escherichia coli [4],2 µg/mL
same,MIC,Escherichia coli [4],0.125 µg/mL
same,MPC,Klebsiella pneumoniae [5],16 µg/mL
same,MIC,Klebsiella pneumoniae [5],2 µg/mL
same,MPC,Klebsiella pneumoniae [6],32 µg/mL
same,MIC,Klebsiella pneumoniae [6],4 µg/mL
same,MIC,Klebsiella pneumoniae [7],64 µg/mL
same,MPC,Klebsiella pneumoniae [8],4 µg/mL
same,MIC,Klebsiella pneumoniae [9],16 µg/mL
same,MPC,Klebsiella pneumoniae [10],64 µg/mL
same,MIC,Klebsiella pneumoniae [10],2 µg/mL
same,MPC,Klebsiella pneumoniae [11],8 µg/mL
same,MIC,Klebsiella pneumoniae [11],0.25 µg/mL
same,MIC,Klebsiella pneumoniae [12],64 µg/mL
same,MPC,Escherichia coli [13],4 µg/mL
same,MIC,Escherichia coli [13],0.25 µg/mL
same,MIC,Klebsiella pneumoniae [14],16 µg/mL
same,MIC,Klebsiella pneumoniae [15],8 µg/mL
same,MPC,Escherichia coli [16],0.015 µg/mL
same,MIC,Escherichia coli [16],0.004 µg/mL
same,MIC,Escherichia coli [21],4 µg/mL
same,MIC,Escherichia coli [22],2 µg/mL
same,MPC,Escherichia coli [17],4 µg/mL
same,MIC,Escherichia coli [17],0.125 µg/mL
same,MPC,Escherichia coli [18],4 µg/mL
same,MIC,Escherichia coli [18],0.125 µg/mL
same,MPC,Escherichia coli [19],0.06 µg/mL
same,MIC,Klebsiella pneumoniae [20],8 µg/mL
same,MIC,Escherichia coli [23],2 µg/mL
COc1c(N2C[C@@H]3CCCN[C@@H]3C2)c(F)cc2c(=O)c(C(=O)O)cn(C3CC3)c12 [MOXIFLOXACIN],MIC,Klebsiella pneumoniae [1],1 µg/mL
same,MPC,Escherichia coli [2],0.125 µg/mL
same,MIC,"Escherichia coli [2]; Escherichia coli, J53",0.015 µg/mL
same,MPC,Escherichia coli [3],0.06 µg/mL
same,MIC,Escherichia coli [3],0.002 µg/mL
same,MPC,Escherichia coli [4],2 µg/mL
same,MIC,Escherichia coli [4],0.125 µg/mL
same,MPC,Klebsiella pneumoniae [5],32 µg/mL
same,MIC,Klebsiella pneumoniae [5],4 µg/mL
same,MPC,Klebsiella pneumoniae [6],32 µg/mL
same,MIC,Klebsiella pneumoniae [6],8 µg/mL
same,MIC,Escherichia coli [24],0.25 µg/mL
same,MIC,Klebsiella pneumoniae [7],16 µg/mL
same,MIC,Escherichia coli [25],0.5 µg/mL
same,MIC,Escherichia coli [26],0.5 µg/mL
same,MPC,Klebsiella pneumoniae [8],16 µg/mL
same,MIC,Klebsiella pneumoniae [8],0.5 µg/mL
same,MIC,Klebsiella pneumoniae [9],16 µg/mL
same,MIC,Klebsiella pneumoniae [10],2 µg/mL
same,MPC,Klebsiella pneumoniae [11],4 µg/mL
same,MIC,Klebsiella pneumoniae [11],0.125 µg/mL
same,MIC,Klebsiella pneumoniae [12],32 µg/mL
same,MPC,Escherichia coli [13],4 µg/mL
same,MIC,Escherichia coli [13],0.5 µg/mL
same,MIC,Klebsiella pneumoniae [14],32 µg/mL
same,MIC,Klebsiella pneumoniae [15],4 µg/mL
same,MPC,Escherichia coli [16],0.06 µg/mL
same,MIC,Escherichia coli [16],0.002 µg/mL
same,MIC,Escherichia coli [22],4 µg/mL
same,MPC,Escherichia coli [17],4 µg/mL
same,MIC,Escherichia coli [17],0.125 µg/mL
same,MPC,Escherichia coli [18],4 µg/mL
same,MIC,Escherichia coli [18],0.125 µg/mL
same,MPC,Escherichia coli [19],0.25 µg/mL
same,MIC,"Escherichia coli [19]; Escherichia coli, J53",0.015 µg/mL
same,MIC,Klebsiella pneumoniae [20],2 µg/mL

# From ChEMBL document CHEMBL1144466, “Mutant prevention concentrations of fluoroquinolones for Enterobacteriaceae expressing the plasmid-carried quinolone resistance determinant qnrA1” (2007)
